From ChEMBL document CHEMBL1268931, “Tailored α-methylene-γ-butyrolactones and their effects on growth suppression in pancreatic carcinoma cells” (Bioorg Med Chem Lett, 2010)

What was measured:
MIA PaCa-2 [1] = assay: Cytotoxicity against human MIAPaCa2 cells assessed as cell growth at 1 uM after 72 hrs by MTT assay relative to untreated control; type: functional; conditions: MIA PaCa-2, 72 h, read-out: Activity
In short: (§1)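 After 72 h of exposure, growth was read with MTS (CellTiter 96 AQueous One) colorimetric reagent as percent of control-treated cells (100%). Mean of at least two independent experiments run in triplicate.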

PANC-1 [2] = assay: Cytotoxicity against human PANC1 cells assessed as cell growth at 1 uM after 72 hrs by MTT assay relative to untreated control; type: functional; conditions: PANC-1, 72 h, read-out: Activity; in short: as §1
PANC-1 [3] = assay: Cytotoxicity against human PANC1 cells assessed as cell growth at 10 uM after 72 hrs by MTT assay relative to untreated control; type: functional; conditions: PANC-1, 72 h, read-out: Activity; in short: as §1
BXPC-3 [4] = assay: Cytotoxicity against human BxPC3 cells assessed as cell growth at 10 uM after 72 hrs by MTT assay relative to untreated control; type: functional; conditions: BXPC-3, 72 h, read-out: Activity; in short: as §1
MIA PaCa-2 [5] = assay: Cytotoxicity against human MIAPaCa2 cells assessed as cell growth at 10 uM after 72 hrs by MTT assay relative to untreated control; type: functional; conditions: MIA PaCa-2, 72 h, read-out: Activity; in short: as §1
BXPC-3 [6] = assay: Cytotoxicity against human BxPC3 cells assessed as cell growth at 1 uM after 72 hrs by MTT assay relative to untreated control; type: functional; conditions: BXPC-3, 72 h, read-out: Activity; in short: as §1
[7] = Toxicity against human normal Hematopoietic Progenitor Cells isolated from human cord blood at 1 uM after 18 hrs by MTT assay relative to untreated control

Compound	growth at 1 µM (MIA PaCa-2 [1])	growth at 1 µM (PANC-1 [2])	growth at 10 µM (PANC-1 [3])	growth at 10 µM (BXPC-3 [4])	growth at 10 µM (MIA PaCa-2 [5])	growth at 1 µM (BXPC-3 [6])	Activity [7]
C=C1C(=O)O[C@@H](c2ccccc2)[C@H]1C (relative stereo)	114%	143%	62%	41%	14%	98%	
C=C1C(=O)O[C@@H](c2c(F)c(F)c(F)c(F)c2F)[C@H]1C (relative stereo)	120%	86%	70%	89%	53%	98%	
C=C1C(=O)O[C@H](c2ccc(C)cc2)[C@H]1c1ccccc1 (relative stereo)	26%	105%	0%	0%	2%	67%	Non-toxic
C=C1C(=O)O[C@@H](c2ccccc2)[C@H]1c1ccccc1 (relative stereo)	32%	108%	38%	8%	3%	51%	
C=C1C(=O)O[C@@H](C2CCCCC2)[C@H]1c1ccccc1 (relative stereo)			104%	95%	81%		
C=C1C(=O)O[C@H](c2ccc(OC)cc2)[C@H]1c1ccccc1 (relative stereo)	54%	80%	0%	0%	0%	73%	
C=C1C(=O)O[C@H](c2ccc3ccccc3c2)[C@H]1c1ccccc1 (relative stereo)	29%	53%	13%	1%	3%	60%	Non-toxic
C=C1C(=O)O[C@H](c2ccc(C(F)(F)F)cc2)[C@H]1c1ccccc1 (relative stereo)	142%	152%	33%	13%	5%	138%	
C=C1C(=O)O[C@H](c2ccc3ccccc3c2)[C@H]1C (relative stereo)	74%	139%	22%	27%	4%	113%	
C=C1C(=O)O[C@@H]2C3O[C@]3(C)CC/C=C(\C)CC[C@@H]12 (stereo not given in full)	78%	132%	12%	6%	3%	92%	
C=C1C(=O)OCC1c1ccccc1 (stereo not given)			31%	40%	14%		
C=C1C(=O)O[C@@H](c2ccc3ccccc3c2)[C@H]1c1ccccc1 (relative stereo)	125%	98%	33%	1%	6%	104%	
C=C1CC(c2ccccc2)OC1=O (stereo not given)			135%	136%	106%		
C=C1C(=O)O[C@@H](C(C)C)[C@H]1C (relative stereo)			119%	153%	143%		
C=C1C(=O)O[C@@H](c2ccc(OC)cc2)[C@H]1C (relative stereo)	109%	130%	32%	13%	9%	128%	
C/C=C1\C(=O)O[C@@H](c2ccc([N+](=O)[O-])cc2)[C@H]1C (relative stereo)			106%	117%	110%		
C/C=C1\C(=O)O[C@H](c2ccc(OC)cc2)[C@H]1C (relative stereo)			139%	179%	124%		
C=C1C(=O)O[C@H](c2ccccc2)[C@H]1c1ccccc1 (relative stereo)	30%	116%	1%	1%	1%	86%	Non-toxic
C/C1=C\CC[C@@]2(C)O[C@@H]2[C@H]2OC(=O)C(CN(C)C)[C@@H]2CC1 (stereo not given in full) [DIMETHYLAMINOPARTHENOLIDE]	73%	117%	17%	7%	2%	92%	Non-toxic
